The text below walks through data of ChEMBL document CHEMBL1153373, “Effect of ring size on conformation and biological activity of cyclic cationic antimicrobial peptides” (J Med Chem, 2009).

Converted amounts (≈) assume the structure as drawn. Square brackets hold non-standard residues; d marks the D form. Peptide text beside a SMILES is read from it. Orn = NCCC[C@H](N)C(=O)O

The MIC is the least concentration at which growth counts as inhibited.

Series [1] in a line: Therapeutic index, ratio of hemolytic activity in human RBC to MIC for Enterobacter cloacae. Conditions: human red blood cells (RBC), read-out: TI.
The nature of series [2]: Therapeutic index, ratio of hemolytic activity in human RBC to MIC for Serratia marcescens. Conditions: human red blood cells (RBC), read-out: TI.
A short description of series [3]: Therapeutic index, ratio of hemolytic activity in human RBC to MIC for Streptococcus mitis. Conditions: human red blood cells (RBC), read-out: TI.
Series [4] is described as follows: Therapeutic index, ratio of hemolytic activity in human RBC to MIC for Streptococcus pneumoniae. Conditions: human red blood cells (RBC), read-out: TI.
Series [5] is described as follows: Therapeutic index, ratio of hemolytic activity in human RBC to MIC for Corynebacterium jeikeium. Conditions: human red blood cells (RBC), read-out: TI.
Series [6] in a line: Therapeutic index, ratio of hemolytic activity in human RBC to MIC for Pseudomonas aeruginosa. Conditions: human red blood cells (RBC), read-out: TI.
Series [7] can be described thus: Therapeutic index, ratio of hemolytic activity in human RBC to MIC for Cryptococcus neoformans. Conditions: human red blood cells (RBC), read-out: TI.
The nature of series [8]: Toxicity in human RBC assessed as fold reduction in hemolytic activity at 100 ug/ml after 24 hrs relative to control. In kind it is cell-based. Conditions: erythrocyte.
In the next series the test system is Enterococcus faecalis. The experiment in a line: Antimicrobial activity against Enterococcus faecalis after 24 hrs by standard microtiter dilution method. In kind it is functional.
The subject of series [9] is Staphylococcus epidermidis. As to the kind of experiment: Antimicrobial activity against Staphylococcus epidermidis after 24 hrs by standard microtiter dilution method. In kind it is functional.
The next series deals with Streptococcus mitis. As to the kind of experiment: Antimicrobial activity against Streptococcus mitis after 24 hrs by standard microtiter dilution method. In kind it is functional.
A further series has as its system Streptococcus pneumoniae. As to the kind of experiment: Antimicrobial activity against Streptococcus pneumoniae after 24 hrs by standard microtiter dilution method. In kind it is functional.
The next series relates to Klebsiella pneumoniae. As to the kind of experiment: Antimicrobial activity against Klebsiella pneumoniae after 24 hrs by standard microtiter dilution method. In kind it is functional.
The subject of series [10] is Stenotrophomonas maltophilia. As to the kind of experiment: Antimicrobial activity against Stenotrophomonas maltophilia after 24 hrs by standard microtiter dilution method. In kind it is functional.
Another series relates to Cryptococcus neoformans. The experiment in a line: Antimicrobial activity against Cryptococcus neoformans after 24 hrs by standard microtiter dilution method. In kind it is functional. A digest of the protocol: (§1)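 Fungal MICs were determined by standard microtitre dilution, taken as the lowest peptide concentration inhibiting growth after 24 h incubation at 37 °C.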

Series [11] can be described thus: Therapeutic index, ratio of hemolytic activity in human RBC to MIC for Enterococcus faecalis. Conditions: human red blood cells (RBC), read-out: TI.
Series [12] in a line: Therapeutic index, ratio of hemolytic activity in human RBC to MIC for Staphylococcus aureus. Conditions: human red blood cells (RBC), read-out: TI.
Series [13] can be described thus: Therapeutic index, ratio of hemolytic activity in human RBC to MIC for Staphylococcus epidermidis. Conditions: human red blood cells (RBC), read-out: TI.
Series [14] can be described thus: Therapeutic index, ratio of hemolytic activity in human RBC to MIC for Streptococcus pyogenes. Conditions: human red blood cells (RBC), read-out: TI.
The nature of series [15]: Therapeutic index, ratio of hemolytic activity in human RBC to MIC for Acinetobacter calcoaceticus. Conditions: human red blood cells (RBC), read-out: TI.
A short description of series [16]: Therapeutic index, ratio of hemolytic activity in human RBC to MIC for Escherichia coli. Conditions: human red blood cells (RBC), read-out: TI.
Series [17] is described as follows: Therapeutic index, ratio of hemolytic activity in human RBC to MIC for Klebsiella pneumoniae. Conditions: human red blood cells (RBC), read-out: TI.
Series [18] in a line: Therapeutic index, ratio of hemolytic activity in human RBC to MIC for Stenotrophomonas maltophilia. Conditions: human red blood cells (RBC), read-out: TI.
Series [19] is described as follows: Therapeutic index, ratio of hemolytic activity in human RBC to MIC for Candida albicans. Conditions: human red blood cells (RBC), read-out: TI.
Series [20] can be described thus: Toxicity in human RBC assessed as hemolytic activity at 100 ug/ml after 24 hrs relative to control. In kind it is cell-based, Erythrocyte. Conditions: human red blood cells (RBC), read-out: Activity. A digest of the protocol: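 Human erythrocytes in saline were exposed to peptide at 100 µg/mL for 24 h at 37 °C. Result is expressed as percent hemolysis.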
The test system of the next series is Staphylococcus aureus. The experiment in a line: Antimicrobial activity against Staphylococcus aureus after 24 hrs by standard microtiter dilution method. In kind it is functional.
The next series deals with Streptococcus pyogenes. The experiment in a line: Antimicrobial activity against Streptococcus pyogenes after 24 hrs by standard microtiter dilution method. In kind it is functional.
Another series relates to Corynebacterium jeikeium. As to the kind of experiment: Antimicrobial activity against Corynebacterium jeikeium after 24 hrs by standard microtiter dilution method. In kind it is functional.
Series [21] relates to Acinetobacter calcoaceticus. As to the kind of experiment: Antimicrobial activity against Acinetobacter calcoaceticus after 24 hrs by standard microtiter dilution method. In kind it is functional.
A further series relates to Enterobacter cloacae. As to the kind of experiment: Antimicrobial activity against Enterobacter cloacae after 24 hrs by standard microtiter dilution method. In kind it is functional.
The subject of another series is Escherichia coli. As to the kind of experiment: Antimicrobial activity against Escherichia coli after 24 hrs by standard microtiter dilution method. In kind it is functional.
The subject of a further series is Pseudomonas aeruginosa. The experiment in a line: Antimicrobial activity against Pseudomonas aeruginosa after 24 hrs by standard microtiter dilution method. In kind it is functional.
Another series deals with Serratia marcescens. The experiment in a line: Antimicrobial activity against Serratia marcescens after 24 hrs by standard microtiter dilution method. In kind it is functional.
In a further series the test system is Candida albicans. As to the kind of experiment: Antimicrobial activity against Candida albicans after 24 hrs by standard microtiter dilution method. In kind it is functional. In outline:
as §1

Take `CC(C)C[C@@H]1NC(=O)[C@H](CCCCN)NC(=O)[C@H](C(C)C)NC(=O)[C@@H]2CCCN2C(=O)[C@@H](Cc2ccc(O)cc2)NC(=O)[C@H](CC(C)C)NC(=O)[C@H](CCCCN)NC(=O)[C@H](C(C)C)NC(=O)[C@H](CCCCN)NC(=O)[C@H](CC(C)C)NC(=O)[C@@H]2CCCN2C(=O)[C@@H](Cc2ccc(O)cc2)NC(=O)[C@H](CCCCN)NC1=O` (cyclo(VKLK[dY]PLKVKL[dY]P)): the selectivity ratio in series [1] turned out to be 4; in series [2] it was 2.
As to `CC(C)C[C@@H]1NC(=O)[C@H](CCCCN)NC(=O)[C@H](C(C)C)NC(=O)[C@@H]2CCCN2C(=O)[C@@H](Cc2ccc(O)cc2)NC(=O)[C@H](CC(C)C)NC(=O)[C@H](CCCCN)NC(=O)[C@H](C(C)C)NC(=O)[C@@H]2CCCN2C(=O)[C@@H](Cc2ccc(O)cc2)NC1=O` (cyclo(KL[dY]PVKL[dY]PV)), the selectivity ratio is 100 in series [3]; 100 in series [4]; 100 in [5]; 1 in [6]; 100 in series [7]. Also, in [8], the Activity is 1. In addition, the MIC in the series on Enterococcus faecalis is 2 µg/mL (≈ 1.66 µM); in series [9], 2 µg/mL (≈ 1.66 µM); against Streptococcus mitis, 1 µg/mL (≈ 0.832 µM); in the series with Streptococcus pneumoniae it was 1 µg/mL (≈ 0.832 µM); against Klebsiella pneumoniae it was 32 µg/mL (≈ 26.6 µM); in series [10], 16 µg/mL (≈ 13.3 µM). It took 1 µg/mL (≈ 0.832 µM) to inhibit growth in the series on Cryptococcus neoformans (MIC).
For `CC(C)C[C@@H]1NC(=O)[C@H](CCCN)NC(=O)[C@H](C(C)C)NC(=O)[C@@H]2CCCN2C(=O)[C@@H](Cc2ccccc2)NC(=O)[C@H](CC(C)C)NC(=O)[C@H](CCCN)NC(=O)[C@H](C(C)C)NC(=O)[C@@H]2CCCN2C(=O)[C@@H](Cc2ccccc2)NC1=O` [GRAMICIDIN S] (cyclo(L[dF]PV[Orn]L[dF]PV[Orn])), the selectivity ratio in [11] was determined as 50; in series [12] it was 50; in series [13] it was 50; in series [3], 200; in series [4] it was 100; in series [14], 200. The selectivity ratio in [5] is 25; in [15], 12; in series [1], 3; in series [16], 6; in [17], 6; in series [6], 3. The selectivity ratio in [18] stood at 12; in series [2] it was 0.3; in [19], 12; in series [7] it was 100. Further, in [20], the hemolysis at 24 h, 100 ug/ml was 100%. Besides, the Activity in [8] is 1. In addition, the MIC is 2 µg/mL (≈ 1.75 µM) against Enterococcus faecalis; 2 µg/mL (≈ 1.75 µM) in the series with Staphylococcus aureus; 2 µg/mL (≈ 1.75 µM) in series [9]; 0.5 µg/mL (≈ 0.438 µM) with Streptococcus mitis; 1 µg/mL (≈ 0.876 µM) with Streptococcus pneumoniae; 0.5 µg/mL (≈ 0.438 µM) in the series on Streptococcus pyogenes. Moreover, the MIC with Corynebacterium jeikeium is 4 µg/mL (≈ 3.5 µM); in series [21], 8 µg/mL (≈ 7.01 µM); with Enterobacter cloacae it was 32 µg/mL (≈ 28 µM); against Escherichia coli it was 16 µg/mL (≈ 14 µM); in the series on Klebsiella pneumoniae it was 16 µg/mL (≈ 14 µM); in the series with Pseudomonas aeruginosa, 32 µg/mL (≈ 28 µM). Besides, the minimal inhibitory concentration (MIC) amounted to 8 µg/mL (≈ 7.01 µM) in series [10], 256 µg/mL (≈ 224 µM) in the series with Serratia marcescens, 8 µg/mL (≈ 7.01 µM) in the series with Candida albicans and 1 µg/mL (≈ 0.876 µM) against Cryptococcus neoformans.
For `CC(C)C[C@@H]1NC(=O)[C@H](CCCCN)NC(=O)[C@H](C(C)C)NC(=O)[C@@H]2CCCN2C(=O)[C@@H](Cc2ccc(O)cc2)NC(=O)[C@H](CC(C)C)NC(=O)[C@H](CCCCN)NC(=O)[C@H](C(C)C)NC(=O)[C@H](CCCCN)NC(=O)[C@H](CC(C)C)NC(=O)[C@@H]2CCCN2C(=O)[C@@H](Cc2ccc(O)cc2)NC(=O)[C@H](C(C)C)NC(=O)[C@H](CCCCN)NC1=O` (cyclo(KLKV[dY]PLKVKL[dY]PV)), the selectivity ratio in series [6], in series [18] and in [19] was 2 throughout. Besides, the Activity in series [8] turned out to be 1. Besides, the MIC in the series with Staphylococcus aureus was 32 µg/mL (≈ 19.2 µM); in the series on Streptococcus pyogenes, 1 µg/mL (≈ 0.599 µM); in [21], 16 µg/mL (≈ 9.58 µM); with Klebsiella pneumoniae, 128 µg/mL (≈ 76.6 µM); in the series with Pseudomonas aeruginosa it was 64 µg/mL (≈ 38.3 µM); against Serratia marcescens, 256 µg/mL (≈ 153 µM). Also, the MIC in the series with Candida albicans stood at 64 µg/mL (≈ 38.3 µM); with Cryptococcus neoformans, 2 µg/mL (≈ 1.2 µM).
Consider `CC(C)C[C@@H]1NC(=O)[C@H](CCCCN)NC(=O)[C@H](C(C)C)NC(=O)[C@@H]2CCCN2C(=O)[C@@H](Cc2ccc(O)cc2)NC(=O)[C@H](CC(C)C)NC(=O)[C@H](CCCCN)NC(=O)[C@H](C(C)C)NC(=O)[C@@H]2CCCN2C(=O)[C@@H](Cc2ccc(O)cc2)NC(=O)[C@H](CCCCN)NC1=O` (cyclo(VKLK[dY]PVKL[dY]P)), for which the selectivity ratio in series [13] was 128; in [4], 255; in series [15], 255; in [19], 16.
